# Laboratory results taken from ChEMBL document CHEMBL1125613, “Synthesis, receptor binding, and tissue distribution of 7 alpha- and 11 beta-substituted (17 alpha,20E)- and (17 alpha,20Z)-21-[125I]iodo-19-norpregna-1,3,5(10),20-tetraene-3,17-diols” (J Med Chem, 1991).
# How the values were obtained:
# [1] = biological target: Estrogen receptor (Mus musculus) (UniProt O08537+P19785); test: Relative binding affinity for murine cytoplasmic estrogen receptor as displacement of [3H]estradiol; type: protein assay
# Estrogen receptor (Mus musculus), sequence (O08537 whole entry, looked up): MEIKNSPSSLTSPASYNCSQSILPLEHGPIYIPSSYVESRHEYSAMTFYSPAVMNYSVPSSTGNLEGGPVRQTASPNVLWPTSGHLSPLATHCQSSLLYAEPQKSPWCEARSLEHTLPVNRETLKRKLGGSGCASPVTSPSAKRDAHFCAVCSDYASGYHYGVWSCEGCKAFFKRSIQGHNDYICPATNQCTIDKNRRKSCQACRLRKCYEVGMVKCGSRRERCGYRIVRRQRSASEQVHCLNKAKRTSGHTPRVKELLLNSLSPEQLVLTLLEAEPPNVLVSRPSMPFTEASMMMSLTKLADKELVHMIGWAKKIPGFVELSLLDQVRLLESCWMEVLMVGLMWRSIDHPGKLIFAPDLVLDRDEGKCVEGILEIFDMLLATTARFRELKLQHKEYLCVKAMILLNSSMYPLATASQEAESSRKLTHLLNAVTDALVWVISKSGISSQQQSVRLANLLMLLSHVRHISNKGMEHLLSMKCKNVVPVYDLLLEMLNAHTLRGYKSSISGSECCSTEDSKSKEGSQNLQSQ
# Estrogen receptor (Mus musculus), sequence (P19785 whole entry, looked up): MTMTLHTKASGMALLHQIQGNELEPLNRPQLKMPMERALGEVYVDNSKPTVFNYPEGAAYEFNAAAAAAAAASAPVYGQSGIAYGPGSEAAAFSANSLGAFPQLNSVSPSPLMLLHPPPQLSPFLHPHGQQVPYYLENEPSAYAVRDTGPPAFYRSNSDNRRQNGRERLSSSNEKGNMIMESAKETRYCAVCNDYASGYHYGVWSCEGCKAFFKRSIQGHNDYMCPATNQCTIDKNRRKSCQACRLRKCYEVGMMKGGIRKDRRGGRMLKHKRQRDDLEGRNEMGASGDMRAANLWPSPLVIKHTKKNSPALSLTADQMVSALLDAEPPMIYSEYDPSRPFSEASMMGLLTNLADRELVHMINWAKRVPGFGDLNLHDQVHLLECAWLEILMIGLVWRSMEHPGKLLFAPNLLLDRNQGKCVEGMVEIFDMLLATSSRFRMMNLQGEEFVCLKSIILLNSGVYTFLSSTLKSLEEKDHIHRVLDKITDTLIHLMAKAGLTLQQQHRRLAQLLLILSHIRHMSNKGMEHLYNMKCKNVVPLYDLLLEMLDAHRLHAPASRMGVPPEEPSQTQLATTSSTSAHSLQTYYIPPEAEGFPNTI
# Summary of the method: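 Murine uterine cytoplasmic extract incubated 18 h at 0–4 °C with 20 nM [3H]estradiol, with or without competitor at 2 nM to 20 μM. Concentration for 50% competition of specific binding was read from the curve. RBA = 100 × ratio of estradiol to competitor concentration at 50% competition. Mean of three experiments.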
# Rattus norvegicus [2] = organism: Rattus norvegicus; test: Biodistribution studied in the ovaries of immature Fischer female rats at 5 hour; type: ADME, organism-based, Female gonad; details: in vivo
# Summary of the method: (§1)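 Immature female Fischer rats (24 days old, 55–60 g), unanesthetized in retention cages, given 3 μCi (111 kBq) nca 125I-labeled steroid in 200 μL via lateral tail vein. Vehicle was 9% ethanol in saline with 1% Tween-80, filtered 0.22 μm. Killed at 5 h under ether; tissues KCl-washed, blotted, weighed, gamma-counted; % ID/g, average of 4–5 rats, % CV.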
# Rattus norvegicus [3] = organism: Rattus norvegicus; test: Biodistribution studied in the adrenals of immature Fischer female rats at 5 hour; type: ADME, organism-based, Adrenal gland; details: in vivo; summary of the method: as §1
SMILES,relative binding affinity (RBA) [1],also measured
C[C@]12CC[C@@H]3c4ccc(O)cc4CC[C@H]3[C@@H]1CC[C@@]2(O)/C=C/I,32.8,–
C[C@@H]1Cc2cc(O)ccc2[C@H]2CC[C@@]3(C)[C@@H](CC[C@@]3(O)/C=C/[125I])[C@H]12,–,Concentration (Rattus norvegicus [2]): 2.91%
CCO[C@H]1C[C@@]2(C)[C@@H](CC[C@@]2(O)/C=C/I)[C@@H]2CCc3cc(O)ccc3[C@H]21,21.6,–
C[C@@H]1Cc2cc(O)ccc2[C@H]2CC[C@@]3(C)[C@@H](CC[C@@]3(O)/C=C\[125I])[C@H]12,–,Concentration (Rattus norvegicus [3]): 0.88%
C[C@@H]1Cc2cc(O)ccc2[C@H]2CC[C@@]3(C)[C@@H](CC[C@@]3(O)/C=C\I)[C@H]12,44.9,–
C=C[C@]1(O)CC[C@H]2[C@@H]3[C@H](C)Cc4cc(O)ccc4[C@H]3CC[C@@]21C,58.1,–
C#C[C@]1(O)CC[C@H]2[C@@H]3CCc4cc(O)ccc4[C@H]3[C@@H](OCC)C[C@@]21C,21,–
CO[C@H]1C[C@@]2(C)[C@@H](CC[C@@]2(O)/C=C\I)[C@@H]2CCc3cc(O)ccc3[C@H]21,32,–
C=C[C@]1(O)CC[C@H]2[C@@H]3CCc4cc(O)ccc4[C@H]3[C@@H](OC)C[C@@]21C,13.5,–

# Second part, led by results:
relative binding affinity (RBA) [1],SMILES,also measured
15.3,C#C[C@]1(O)CC[C@H]2[C@@H]3CCc4cc(O)ccc4[C@H]3[C@@H](OC)C[C@@]21C,–
27.7,CO[C@H]1C[C@@]2(C)[C@@H](CC[C@@]2(O)/C=C/I)[C@@H]2CCc3cc(O)ccc3[C@H]21,–
73.1,C#C[C@]1(O)CC[C@H]2[C@@H]3[C@H](C)Cc4cc(O)ccc4[C@H]3CC[C@@]21C,–
46.7,C[C@]12CC[C@@H]3c4ccc(O)cc4CC[C@H]3[C@@H]1CC[C@@]2(O)/C=C\I,–
30.8,CCO[C@H]1C[C@@]2(C)[C@@H](CC[C@@]2(O)/C=C\I)[C@@H]2CCc3cc(O)ccc3[C@H]21,–
43.2,C[C@@H]1Cc2cc(O)ccc2[C@H]2CC[C@@]3(C)[C@@H](CC[C@@]3(O)/C=C/I)[C@H]12,–
